Laboratory results: ChEMBL document CHEMBL1240435, “Synthesis of some 3-substituted amino-4,5-tetramethylene thieno[2,3-d][ 1,2,3]-triazin-4(3H)-ones as potential antimicrobial agents” (2010)
In brackets after ≈: the same amount, converted by molar mass.

Experiments:
Aspergillus niger [1] = assay: Antifungal activity against Aspergillus niger at 50 ug/ml after 48 hrs by agar cup diffusion method; type: functional; conditions: read-out: IZ
Candida albicans [2] = assay: Antifungal activity against Candida albicans at 50 ug/ml after 48 hrs by agar cup diffusion method; type: functional; conditions: read-out: IZ
Escherichia coli [3] = assay: Antibacterial activity against Escherichia coli after 24 hrs by tube dilution method; type: functional
Aspergillus niger [4] = assay: Antifungal activity against Aspergillus niger after 48 hrs by tube dilution method; type: functional
[5] = test system: Staphylococcus epidermidis; assay: Antibacterial activity against Staphylococcus epidermidis after 24 hrs by tube dilution method; type: functional
Cryptococcus neoformans [6] = assay: Antifungal activity against Cryptococcus neoformans at 50 ug/ml after 48 hrs by agar cup diffusion method; type: functional; conditions: read-out: IZ
Escherichia coli [7] = assay: Antibacterial activity against Escherichia coli at 50 ug/ml after 24 hrs by agar cup diffusion method; type: functional; conditions: read-out: IZ
Procedure, shortened: (§1)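 Compounds dissolved in DMF. A fresh bacterial subculture in isotonic NaCl was mixed into sterile assay medium at 40–45 °C and poured into Petri dishes. Test solution went into marked wells. Plates stood 5 min, were covered for 1 h, then incubated at 37 °C for 24 h. Inhibition zones were measured as the average of three readings.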

Staphylococcus aureus [8] = assay: Antibacterial activity against Staphylococcus aureus at 50 ug/ml after 24 hrs by agar cup diffusion method; type: functional; conditions: read-out: IZ; procedure, shortened: as §1
Salmonella typhi [9] = assay: Antibacterial activity against Salmonella typhi at 50 ug/ml after 24 hrs by agar cup diffusion method; type: functional, Salmonella enterica subsp. enterica serovar Typhi; conditions: Salmonella enterica, read-out: IZ
Procedure, shortened: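 Agar cup diffusion against an ATCC or IMTECH standard strain. The test compound is dissolved in DMF. A fresh bacterial subculture in isotonic NaCl is mixed into sterile medium at 40–45 °C and poured into plates. Solution is added to marked wells, left 5 min, then covered 1 h. Plates are incubated at 37 °C for 24 h. The inhibition zone is the mean of three readings, with ampicillin as reference.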

[10] = test system: Staphylococcus epidermidis; assay: Antibacterial activity against Staphylococcus epidermidis at 50 ug/ml after 24 hrs by agar cup diffusion method; type: functional; conditions: read-out: IZ; procedure, shortened: as §1
Salmonella typhi [11] = assay: Antibacterial activity against Salmonella typhi after 24 hrs by tube dilution method; type: functional, Salmonella enterica subsp. enterica serovar Typhi; conditions: Salmonella enterica
Staphylococcus aureus [12] = assay: Antibacterial activity against Staphylococcus aureus after 24 hrs by tube dilution method; type: functional
Cryptococcus neoformans [13] = assay: Antifungal activity against Cryptococcus neoformans after 48 hrs by tube dilution method; type: functional
Candida albicans [14] = assay: Antifungal activity against Candida albicans after 48 hrs by tube dilution method; type: functional

Row | Structure (SMILES) | zone of inhibition at 50 µg/mL (Aspergillus niger [1]) [mm] | zone of inhibition at 50 µg/mL (Candida albicans [2]) [mm] | MIC (Escherichia coli [3]) [mg/L] | MIC (Aspergillus niger [4]) [mg/L] | MIC [5] [mg/L] | zone of inhibition at 50 µg/mL (Cryptococcus neoformans [6]) [mm] | zone of inhibition at 50 µg/mL (Escherichia coli [7]) [mm] | zone of inhibition at 50 µg/mL (Staphylococcus aureus [8]) [mm] | zone of inhibition at 50 µg/mL (Salmonella typhi [9]) [mm] | zone of inhibition at 50 µg/mL [10] [mm] | MIC (Salmonella typhi [11]) [mg/L] | MIC (Staphylococcus aureus [12]) [mg/L] | MIC (Cryptococcus neoformans [13]) [mg/L] | MIC (Candida albicans [14]) [mg/L]
1 | O=c1c2c3c(sc2nnn1-c1ccc(F)cc1)CCCC3 | 10 | 8 | 12.5 (≈ 41.5 µM) | 12.5 (≈ 41.5 µM) | 6.75 (≈ 22.4 µM) | 8 | 26 | 32 | 24 | 32 | 12.5 (≈ 41.5 µM) | 6.75 (≈ 22.4 µM) | 75 (≈ 249 µM) | 37.5 (≈ 124 µM)
2 | O=c1[nH]nnc2sc3c(c12)CCCC3 | 4 | 3 | 50 (≈ 241 µM) | 37.5 (≈ 181 µM) | 37.5 (≈ 181 µM) | – | – | – | – | – | 37.5 (≈ 181 µM) | 37.5 (≈ 181 µM) | 125 (≈ 603 µM) | 50 (≈ 241 µM)
3 | O=c1c2c3c(sc2nnn1-c1ccccc1Cl)CCCC3 | 14 | 8 | 25 (≈ 78.7 µM) | 12.5 (≈ 39.3 µM) | 12.5 (≈ 39.3 µM) | 9 | 24 | 30 | 20 | 30 | 12.5 (≈ 39.3 µM) | 12.5 (≈ 39.3 µM) | 50 (≈ 157 µM) | 25 (≈ 78.7 µM)
4 | Clc1ccc(COC(Cn2ccnc2)c2ccc(Cl)cc2Cl)c(Cl)c1.O=[N+]([O-])O (stereo not drawn) [MICONAZOLE NITRATE] | 16 | 12 | – | 10 | – | 14 | – | – | – | – | – | – | 20 | 12.5
5 | O=c1c2c3c(sc2nnn1-c1ccc(F)c(Cl)c1)CCCC3 | 10 | 7 | 25 (≈ 74.5 µM) | 25 (≈ 74.5 µM) | 12.5 (≈ 37.2 µM) | 8 | 24 | 26 | 20 | 24 | 12.5 (≈ 37.2 µM) | 12.5 (≈ 37.2 µM) | 50 (≈ 149 µM) | 37.5 (≈ 112 µM)
6 | Cc1ccc(-n2nnc3sc4c(c3c2=O)CCCC4)cc1 | 8 | 5 | 37.5 (≈ 126 µM) | 25 (≈ 84.1 µM) | 25 (≈ 84.1 µM) | 5 | 20 | 28 | 18 | 28 | 25 (≈ 84.1 µM) | 25 (≈ 84.1 µM) | 75 (≈ 252 µM) | 37.5 (≈ 126 µM)
7 | CCn1nnc2sc3c(c2c1=O)CCCC3 | 6 | 5 | 50 (≈ 212 µM) | 37.5 (≈ 159 µM) | 37.5 (≈ 159 µM) | – | 16 | 18 | 16 | 16 | 37.5 (≈ 159 µM) | 37.5 (≈ 159 µM) | 125 (≈ 531 µM) | 50 (≈ 212 µM)
8 | O=c1c2c3c(sc2nnn1-c1ccccc1)CCCC3 | 6 | 4 | 37.5 (≈ 132 µM) | 37.5 (≈ 132 µM) | 25 (≈ 88.2 µM) | – | 12 | 20 | 12 | 17 | 37.5 (≈ 132 µM) | 25 (≈ 88.2 µM) | 125 (≈ 441 µM) | 50 (≈ 176 µM)
9 | O=c1c2c3c(sc2nnn1-c1cccc(Cl)c1)CCCC3 | 13 | 8 | 25 (≈ 78.7 µM) | 12.5 (≈ 39.3 µM) | 12.5 (≈ 39.3 µM) | 8 | 26 | 32 | 24 | 30 | 12.5 (≈ 39.3 µM) | 12.5 (≈ 39.3 µM) | 50 (≈ 157 µM) | 25 (≈ 78.7 µM)
10 | CC1(C)S[C@@H]2[C@H](NC(=O)[C@H](N)c3ccccc3)C(=O)N2[C@H]1C(=O)O [AMPICILLIN] | – | – | 4 (≈ 11.4 µM) | – | 1.56 (≈ 4.46 µM) | – | 28 | 40 | 26 | 36 | 6.25 (≈ 17.9 µM) | 0.5 (≈ 1.43 µM) | – | –
11 | Cn1nnc2sc3c(c2c1=O)CCCC3 | 6 | 4 | 50 (≈ 226 µM) | 37.5 (≈ 169 µM) | 37.5 (≈ 169 µM) | – | 12 | 16 | 14 | 18 | 37.5 (≈ 169 µM) | 37.5 (≈ 169 µM) | 125 (≈ 565 µM) | 50 (≈ 226 µM)
12 | O=c1c2c3c(sc2nnn1-c1ccc(Cl)cc1)CCCC3 | 16 | 10 | 25 (≈ 78.7 µM) | 12.5 (≈ 39.3 µM) | 12.5 (≈ 39.3 µM) | 10 | 26 | 34 | 26 | 32 | 12.5 (≈ 39.3 µM) | 12.5 (≈ 39.3 µM) | 37.5 (≈ 118 µM) | 25 (≈ 78.7 µM)
13 | Cc1cccc(-n2nnc3sc4c(c3c2=O)CCCC4)c1 | 8 | 4 | 37.5 (≈ 126 µM) | 25 (≈ 84.1 µM) | 25 (≈ 84.1 µM) | 6 | 14 | 24 | 14 | 20 | 25 (≈ 84.1 µM) | 25 (≈ 84.1 µM) | 75 (≈ 252 µM) | 37.5 (≈ 126 µM)
14 | Cc1ccccc1-n1nnc2sc3c(c2c1=O)CCCC3 | 6 | 4 | 37.5 (≈ 126 µM) | 25 (≈ 84.1 µM) | 25 (≈ 84.1 µM) | – | 14 | 20 | 12 | 18 | 25 (≈ 84.1 µM) | 25 (≈ 84.1 µM) | 75 (≈ 252 µM) | 37.5 (≈ 126 µM)
